Assay results as given in ChEMBL document CHEMBL1165887, “Structure-activity relationships of monomeric C2-aryl pyrrolo[2,1-c][1,4]benzodiazepine (PBD) antitumor agents” (J Med Chem, 2010).
Activity calls are given as the source filed them. The calls are words filed in the database; no cut-off is given here.

Tests used:
[1] = system: Calf thymus DNA; experiment: Binding affinity to calf thymus DNA assessed as change in melting temperature after 4 hrs; format: nucleic-acid assay; conditions: Bos taurus
Method in brief: (§1)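 Calf thymus DNA at a fixed 100 μM (DNAp, 50 μM bp) in pH 7.00 buffer of 10 mM NaH₂PO₄/Na₂HPO₄ and 1 mM Na₂EDTA, 1:5 ligand/DNAp ratio, DMSO ≤0.3% v/v. Mixture kept at 37 °C for the stated time, then melted while absorbance at 260 nm was monitored. Tm taken at the midpoint of the normalized profile; ΔTm = Tm(DNA+ligand) − Tm(DNA), corrected for DMSO; mean of at least three runs.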

[2] = system: K562; experiment: Cytotoxicity against human K562 cells after 96 hrs by alamar blue assay; format: functional, cell-based; conditions: K562, 96 h
Method in brief: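 K562 cells kept in RPMI with 10% fetal calf serum and 2 mM glutamine, seeded at 10⁴ cells/mL. Compounds serially diluted in DMSO and added in triplicate; exposure 96 h at 37 °C, 5% CO₂. Alamar Blue (1 μM final) then added for a further 4 h; read by fluorescence emission at 580-620 nm.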

[3] = system: Calf thymus DNA; experiment: Binding affinity to calf thymus DNA assessed as change in melting temperature after 18 hrs; format: nucleic-acid assay; conditions: Bos taurus; method in brief: as §1
[4] = Growth inhibition of human NCI60 cells after 48 hrs by SRB assay; format: functional; conditions: NCI60, 48 h; for CC50: read-out: LC50 (the source's name)
[5] = system: Mus musculus; experiment: Toxicity in human HCT116 xenografter nu/nu BALB/c mouse assessed as change in body weight at 300 ug/kg, iv; format: organism-based; conditions: in vivo, 0.3 mg/kg
Method in brief: (§2)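 Female nu/nu-BALB/c athymic nude mice bearing subcutaneous flank HCT 116 xenografts (10⁷ cells), dosed once intravenously at 300 μg/kg in 1% DMSO/saline once tumours reached 50-100 mm³; vehicle-only controls. Tumours measured by calliper 3 times a week (width² × length/2), expressed as volume relative to day 1. Body weight monitored daily over 12 days as % change from day 1.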

[6] = system: HCT-116; experiment: Antitumor activity against human HCT116 cells xenografted in nu/nu BALB/c mouse assessed as delay in tumor growth at 300 ug/kg, iv; format: functional, cell-based; method in brief: as §2

## COc1cc2c(cc1OC)C(=O)N1C=C(c3ccc(C(F)(F)F)cc3)C[C@H]1C=N2
[1]
  ΔTm: 11.7 °C
[2]
  IC50: 24.3 nM
[3]
  ΔTm: 11.9 °C
[4]
  GI50: 4 nM
  TGI: 30 nM
  CC50: 1660 nM

## CCc1ccc(C2=CN3C(=O)c4cc(OC)c(OC)cc4N=C[C@@H]3C2)cc1
[1]
  ΔTm: 9.4 °C
[2]
  IC50: 79.5 nM
[3]
  ΔTm: 9.7 °C
[4]
  GI50: 1 nM
  TGI: 70 nM
  CC50: 4170 nM

## COc1cc2c(cc1OC)C(=O)N1C=C(c3c(C)cccc3C)C[C@H]1C=N2
[1]
  ΔTm: 0.5 °C
[2]
  IC50: > 1000 nM
[3]
  ΔTm: 0.5 °C
[4]
  GI50: 851 nM
  TGI: 3460 nM
  CC50: 20900 nM

## COc1cc2c(cc1OC)C(=O)N1C=C(c3ccc(C)cc3)C[C@H]1C=N2
[1]
  ΔTm: 9.8 °C
[2]
  IC50: 0.28 nM
[3]
  ΔTm: 10.1 °C
[4]
  GI50: 2 nM
  TGI: 180 nM
  CC50: 8900 nM

## COc1cc2c(cc1OC)C(=O)N1C=C(c3ccc(N(C)C)cc3)C[C@H]1C=N2
[1]
  ΔTm: 7.6 °C
[2]
  IC50: 32.1 nM
[3]
  ΔTm: 8 °C
[4]
  GI50: 3 nM
  TGI: 40 nM
  CC50: 3230 nM

## COc1cc2c(cc1OC)C(=O)N1C=C(c3ccc4c(c3)OCO4)C[C@H]1C=N2
[1]
  ΔTm: 10.3 °C
[2]
  IC50: 0.47 nM
[3]
  ΔTm: 10.3 °C
[4]
  GI50: 2 nM
  TGI: 30 nM
  CC50: 3630 nM

## COc1cc2c(cc1OC)C(=O)N1C=C(c3ccccc3C)C[C@H]1C=N2
[1]
  ΔTm: 6.8 °C
[2]
  IC50: 9.3 nM
[3]
  ΔTm: 6.9 °C
[4]
  GI50: 12 nM
  TGI: 250 nM
  CC50: 10700 nM

## COc1cc2c(cc1OC)C(=O)N1C=C(c3cnc4ccccc4c3)C[C@H]1C=N2
[1]
  ΔTm: 18.1 °C
[2]
  IC50: 8.9 nM
[3]
  ΔTm: 18.2 °C
[4]
  GI50: 0.1 nM
  TGI: 1 nM
  CC50: 180 nM

## COc1cc2c(cc1OC)C(=O)N1C=C(c3ccc(SC)cc3)C[C@H]1C=N2
[1]
  ΔTm: 10.5 °C
[2]
  IC50: 19 nM
[3]
  ΔTm: 10.7 °C
[4]
  GI50: 5 nM
  TGI: 20 nM
  CC50: 1440 nM

## COc1ccc(C2=CN3C(=O)c4cc(OC)c(OC)cc4N=C[C@@H]3C2)cc1
[1]
  ΔTm: 10.5 °C
[2]
  IC50: 4.9 nM
[3]
  ΔTm: 10.6 °C
[4]
  GI50: 1 nM
  TGI: 150 nM
  CC50: 910 nM

## COc1cc2c(cc1OC)C(=O)N1C=C(c3ccc4ncccc4c3)C[C@H]1C=N2
[1]
  ΔTm: 19.9 °C
[2]
  IC50: 1.4 nM
[5]
  Activity: Non-toxic
[3]
  ΔTm: 20.5 °C
[6]
  Activity: Active
[4]
  GI50: 0.4 nM
  TGI: 4 nM
  CC50: 190 nM

## COc1cc2c(cc1OC)C(=O)N1C=C(c3ccc(N)cc3)C[C@H]1C=N2
[1]
  ΔTm: 6.2 °C
[2]
  IC50: 14 nM
[3]
  ΔTm: 6.5 °C
[4]
  GI50: 2 nM
  TGI: 30 nM
  CC50: 4790 nM

## COc1cc2c(cc1OC)C(=O)N1C=C(c3ccc(F)cc3)C[C@H]1C=N2
[1]
  ΔTm: 10.4 °C
[2]
  IC50: 1.6 nM
[3]
  ΔTm: 10.6 °C
[4]
  GI50: 2 nM
  TGI: 120 nM
  CC50: 11200 nM

## COc1cc2c(cc1OC)C(=O)N1C=C(c3cccs3)C[C@H]1C=N2
[1]
  ΔTm: 12.7 °C
[2]
  IC50: 1.1 nM
[3]
  ΔTm: 13 °C
[4]
  GI50: 10 nM
  TGI: 150 nM
  CC50: 740 nM

## COc1cc2c(cc1OC)C(=O)N1C=C(c3ccc4ccccc4c3)C[C@H]1C=N2
[1]
  ΔTm: 15.4 °C
[2]
  IC50: 45.4 nM
[3]
  ΔTm: 15.7 °C
[4]
  GI50: 0.6 nM
  TGI: 15 nM
  CC50: 400 nM

## COc1cc2c(cc1OC)C(=O)N1C=C(c3ccc(Oc4ccccc4)cc3)C[C@H]1C=N2
[1]
  ΔTm: 11.9 °C
[2]
  IC50: 51.1 nM
[3]
  ΔTm: 12.1 °C
[4]
  GI50: 3 nM
  TGI: 30 nM
  CC50: 1260 nM

## COc1cc2c(cc1OC)C(=O)N1C=C(c3ccc(C#N)cc3)C[C@H]1C=N2
[1]
  ΔTm: 10.9 °C
[2]
  IC50: 19.8 nM
[3]
  ΔTm: 11 °C
[4]
  GI50: 3 nM
  TGI: 150 nM
  CC50: 7410 nM

## COc1cc2c(cc1OC)C(=O)N1C=C(c3ccc(Cl)cc3)C[C@H]1C=N2
[1]
  ΔTm: 9.9 °C
[2]
  IC50: 31.3 nM
[3]
  ΔTm: 10.2 °C
[4]
  GI50: 2 nM
  TGI: 70 nM
  CC50: 4470 nM

## COc1cc2c(cc1OC)C(=O)N1C=C(c3ccc(-c4ccccc4)cc3)C[C@H]1C=N2
[1]
  ΔTm: 8.1 °C
[2]
  IC50: 19.6 nM
[3]
  ΔTm: 8.4 °C
[4]
  GI50: 8 nM
  TGI: 90 nM
  CC50: 3630 nM

## COc1cccc(C2=CN3C(=O)c4cc(OC)c(OC)cc4N=C[C@@H]3C2)c1
[1]
  ΔTm: 10.1 °C
[2]
  IC50: 0.45 nM
[3]
  ΔTm: 10.2 °C
[4]
  GI50: 11 nM
  TGI: 60 nM
  CC50: 4070 nM

## C=Cc1ccc(C2=CN3C(=O)c4cc(OC)c(OC)cc4N=C[C@@H]3C2)cc1
[1]
  ΔTm: 9 °C
[2]
  IC50: 69 nM
[3]
  ΔTm: 9.2 °C
[4]
  GI50: 5 nM
  TGI: 10 nM
  CC50: 620 nM

## COc1cc2c(cc1OC)C(=O)N1C=C(c3ccc(C(C)C)cc3)C[C@H]1C=N2
[1]
  ΔTm: 6.7 °C
[2]
  IC50: 115 nM
[3]
  ΔTm: 6.9 °C
[4]
  GI50: 4 nM
  TGI: 60 nM
  CC50: 4460 nM

## COc1cc2c(cc1OC)C(=O)N1C=C(c3ccccc3)C[C@H]1C=N2
[1]
  ΔTm: 10.6 °C
[2]
  IC50: 2.5 nM
[3]
  ΔTm: 10.8 °C
[4]
  GI50: 2 nM
  TGI: 40 nM
  CC50: 5130 nM

## C/C=C/C1=CN2C(=O)c3cc(O[C@@H]4O[C@@H](C)[C@H](NC)[C@@](C)(O)[C@H]4O)c(C)c(O)c3N[C@H](O)[C@@H]2C1 [SIBIROMYCIN]
[1]
  ΔTm: 16 °C
[2]
  IC50: 1.4 nM
[3]
  ΔTm: 16.3 °C
[4]
  GI50: 33 nM
  TGI: 850 nM
  CC50: 16700 nM

## COc1cc2c(cc1OC)C(=O)N1C=C(c3ccc(C(C)(C)C)cc3)C[C@H]1C=N2
[1]
  ΔTm: 9 °C
[2]
  IC50: 47.8 nM
[3]
  ΔTm: 9.2 °C
[4]
  GI50: 2 nM
  TGI: 50 nM
  CC50: 1940 nM

## COc1cc2c(cc1OC)C(=O)N1C=C(c3ccc(C=O)cc3)C[C@H]1C=N2
[1]
  ΔTm: 10.6 °C
[2]
  IC50: 26.3 nM
[3]
  ΔTm: 10.8 °C
[4]
  GI50: 9 nM
  TGI: 160 nM
  CC50: 15100 nM

## COc1cc2c(cc1OC)C(=O)N1C=C(c3cccc4c3sc3ccccc34)C[C@H]1C=N2
[2]
  IC50: 163 nM
[4]
  GI50: 25 nM
  TGI: 220 nM
  CC50: 5370 nM

## COc1cccc(C2=CN3C(=O)c4cc(OC)c(OC)cc4N[C@@H](S(=O)(=O)O)[C@@H]3C2)c1
[2]
  IC50: 7.1 nM
[4]
  GI50: 5 nM
  TGI: 70 nM
  CC50: 0.4 nM

## COC(=O)c1cccc(C2=CN3C(=O)c4cc(OC)c(OC)cc4N=C[C@@H]3C2)c1
[2]
  IC50: 12.4 nM
[4]
  GI50: 5 nM
  TGI: 40 nM
  CC50: 7580 nM

## CO[C@H]1Nc2c(ccc(C)c2O)C(=O)N2C=C(/C=C/C(N)=O)C[C@@H]12 [ANTHRAMYCIN METHYL ETHER]
[1]
  ΔTm: 11.2 °C
[2]
  IC50: 8 nM
[3]
  ΔTm: 13 °C
[4]
  GI50: 13 nM
  TGI: 1580 nM
  CC50: 24500 nM

## COc1cc2c(cc1OC)C(=O)N1C=C(c3ccc(C(C)(C)C)cc3)C[C@H]1[C@H](S(=O)(=O)O)N2
[2]
  IC50: 70 nM
[4]
  GI50: 8 nM
  TGI: 50 nM
  CC50: 47.8 nM
